Assay results of several laboratories.
Cell line: UACC-62
Read-out: cell growth or viability

`COc1cc(-c2ccc(-c3ccc(C(=N)N)nc3)s2)cc(OC)c1OC` gave a GI50 of 1730 nM (SRB).
For `Cc1cc(C)n(C(=S)[S][Au][PH](CCCCCC[PH]([Au][S]C(=S)n2nc(C)cc2C)(c2ccccc2)c2ccccc2)(c2ccccc2)c2ccccc2)n1`, the GI50 was 250 nM.
The IC50 of `O=C1NCCc2[nH]c(-c3ccncc3)cc21` is reported as 6120 nM.
`COc1ccc(C(=O)/C=C/c2cccc3ccccc23)cc1S(N)(=O)=O` gave an inhibition of 158% (SRB; 10 µM).
For `O=C1NC(=NCc2cccs2)S/C1=C\c1ccc2ncccc2c1`, the IC50 was > 10000 nM.
The GI50 of `COc1ccc(-c2ccc(-c3ccc(C(=N)N)nc3)s2)cc1` is reported as 1810 nM (SRB).
For `COc1ccc(C(=O)/C=C/c2cccnc2)cc1S(N)(=O)=O`, the GI50 was 12900 nM (SRB; 48 h).
For `COc1cccc(Oc2ccccc2NC(=O)CNC(=O)c2cccc3ccccc23)c1`, the GI50 was 209 nM (SRB; 48 h).
